In ChEMBL document CHEMBL1165943, “Design and synthesis of new anticancer pyrimidines with multiple-kinase inhibitory effect” (Bioorg Med Chem, 2010):

Columns and labels:
Type in all cases: functional
MDA-MB-231 = test: Cytotoxicity against human MDA-MB-231 cells assessed as cell growth at 10 uM; settings: Homo sapiens, MDA-MB-231; read-out: Activity
How it was run: (§1)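 Single-dose screen at 10 μM across the 60-cell-line panel. Cells grown in RPMI 1640 with 5% FBS and 2 mM L-glutamine, seeded at 5,000–40,000 cells/well according to doubling time, and treated 24 h later. Exposure lasted 48 h at 37 °C, 5% CO₂. Adherent cells were fixed with cold TCA, suspension cells were fixed settled, and both were stained with SRB and read at 515 nm. Growth % was recorded, with inhibition % = 100 − growth %.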

COLO 205 = test: Cytotoxicity against human COLO205 cells assessed as cell growth at 10 uM; settings: Homo sapiens, COLO 205; read-out: Activity
How it was run: (§2)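 Single-concentration screen at 10 μM across the 60-cell-line panel (nine tissue types); growth percentage recorded per cell line, with inhibition taken as 100 minus growth percentage.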

[1] = Cytotoxicity against human […] cells assessed as cell growth at 10 uM; settings: Homo sapiens, RPMI8266; read-out: Activity; how it was run: as §1
SR = test: Cytotoxicity against human SR cells assessed as cell growth at 10 uM; settings: Homo sapiens, SR; read-out: Activity; how it was run: as §1
NCI/ADR-RES = test: Cytotoxicity against human NCI/ADR-RES cells assessed as cell growth at 10 uM; settings: Homo sapiens, NCI/ADR-RES; read-out: Activity; how it was run: as §1
CCRF-CEM = test: Cytotoxicity against human CCRF-CEM cells assessed as cell growth at 10 uM; settings: Homo sapiens, CCRF-CEM; read-out: Activity; how it was run: as §2
RXF 393 = test: Cytotoxicity against human RXF393 cells assessed as cell growth at 10 uM; settings: Homo sapiens, RXF 393; read-out: Activity; how it was run: as §1
SNB-75 = test: Cytotoxicity against human SNB75 cells assessed as cell growth at 10 uM; settings: Homo sapiens, SNB-75; read-out: Activity; how it was run: as §1
SK-MEL-2 = test: Cytotoxicity against human SK-MEL-2 cells assessed as cell growth at 10 uM; settings: Homo sapiens, SK-MEL-2; read-out: Activity; how it was run: as §1
UACC-62 = test: Cytotoxicity against human UACC62 cells assessed as cell growth at 10 uM; settings: Homo sapiens, UACC-62; read-out: Activity; how it was run: as §1
[2] = Cytotoxicity against human Hs 578T cells assessed as cell growth at 10 uM; settings: read-out: Activity; how it was run: as §2
HOP-62 = test: Cytotoxicity against human HOP62 cells assessed as cell growth at 10 uM; settings: Homo sapiens, HOP-62; read-out: Activity; how it was run: as §2
IGROV-1 = test: Cytotoxicity against human IGROV1 cells assessed as cell growth at 10 uM; settings: Homo sapiens, IGROV-1; read-out: Activity; how it was run: as §1
M14 = test: Cytotoxicity against human M14 cells assessed as cell growth at 10 uM; settings: Homo sapiens, M14; read-out: Activity; how it was run: as §1
MCF7 = test: Cytotoxicity against human MCF7 cells assessed as cell growth at 10 uM; settings: Homo sapiens, MCF7; read-out: Activity; how it was run: as §1
T47D = test: Cytotoxicity against human T47D cells assessed as cell growth at 10 uM; settings: Homo sapiens, T47D; read-out: Activity; how it was run: as §1
SK-MEL-28 = test: Cytotoxicity against human SK-MEL-28 cells assessed as cell growth at 10 uM; settings: Homo sapiens, SK-MEL-28; read-out: Activity; how it was run: as §1
HOP-92 = test: Cytotoxicity against human HOP92 cells assessed as cell growth at 10 uM; settings: Homo sapiens, HOP-92; read-out: Activity; how it was run: as §2
SW-620 = test: Cytotoxicity against human SW620 cells assessed as cell growth at 10 uM; settings: Homo sapiens, SW-620; read-out: Activity; how it was run: as §1
MDA-MB-435 = test: Cytotoxicity against human MDA-MB-435 cells assessed as cell growth at 10 uM; settings: read-out: Activity; how it was run: as §1
SNB-19 = test: Cytotoxicity against human SNB19 cells assessed as cell growth at 10 uM; settings: read-out: Activity; how it was run: as §1
HT-29 = test: Cytotoxicity against human HT-29 cells assessed as cell growth at 10 uM; settings: Homo sapiens, HT-29; read-out: Activity; how it was run: as §2
A549 = test: Cytotoxicity against human A549 cells assessed as cell growth at 10 uM; settings: Homo sapiens, A549; read-out: Activity; how it was run: as §2
SN12C = test: Cytotoxicity against human SN12C cells assessed as cell growth at 10 uM; settings: Homo sapiens, SN12C; read-out: Activity; how it was run: as §1

| Structure (SMILES) | growth at 10 µM (MDA-MB-231) [%] | growth at 10 µM (COLO 205) [%] | growth at 10 µM (SR) [%] | growth at 10 µM (NCI/ADR-RES) [%] | growth at 10 µM (RXF 393) [%] | growth at 10 µM (SNB-75) [%] | growth at 10 µM (SK-MEL-2) [%] | growth at 10 µM (UACC-62) [%] | growth at 10 µM [2] [%] | growth at 10 µM (HOP-62) [%] | growth at 10 µM (IGROV-1) [%] | growth at 10 µM (M14) [%] | growth at 10 µM (MCF7) [%] | growth at 10 µM (T47D) [%] | growth at 10 µM (SK-MEL-28) [%] | growth at 10 µM (SW-620) [%] | growth at 10 µM (MDA-MB-435) [%] | growth at 10 µM (SNB-19) [%] | growth at 10 µM (HT-29) [%] | growth at 10 µM (A549) [%] | also measured |
| --- | --- | --- | --- | --- | --- | --- | --- | --- | --- | --- | --- | --- | --- | --- | --- | --- | --- | --- | --- | --- | --- |
| FC(F)(F)c1cc(Nc2nccc(-c3ccc(Nc4ccccc4)nc3)n2)cc(C(F)(F)F)c1 | 97.5 | 104 | 90 | 102 | 107 | 86.5 | 92.1 | 99.1 | 101 | 94 | 102 | 111 | 75.4 | 84.5 | 110 | 101 | 108 | 91.6 | 99.8 | 96.2 | growth at 10 µM [1]: 98.3%; growth at 10 µM (CCRF-CEM): 96.6%; growth at 10 µM (HOP-92): 100% |
| FC(F)(F)c1cc(Nc2nccc(-c3cccnc3)n2)cc(C(F)(F)F)c1 | 91.3 | 119 | 87.8 | 94.7 | 79 | 95.3 | 98.2 | 102 | 103 | 104 | 101 | 116 | 96 | 83.9 | 115 | 109 | 102 | 94 | 92.1 | 93.8 | growth at 10 µM (SN12C): 88% |
| CC(=O)c1ccc(-c2ccc(-c3ccnc(Nc4cc(C(F)(F)F)cc(C(F)(F)F)c4)n3)cn2)cc1 | 98.2 | 110 | 96.5 | 103 | 113 | 78.3 | 104 | 104 | 110 | 112 | 99.7 | 109 | 90.8 | 91.6 | 95.8 | 109 | 115 | 110 | 105 | 104 | growth at 10 µM [1]: 97.8%; growth at 10 µM (SN12C): 93.6%; growth at 10 µM (CCRF-CEM): 99.4%; growth at 10 µM (HOP-92): 103% |
| Cc1ccc(Nc2nc(C)cc(-c3cccnc3)n2)c(C)c1 | 87.6 | 122 | 94.4 | 85 | 90.7 | 85.3 | 107 | 82.4 | 95.9 | 111 | 90.4 | 114 | 90 | 87.1 | 108 | 97.5 | 95.4 | 101 | 96.8 | 90.3 | growth at 10 µM [1]: 86.7%; growth at 10 µM (SN12C): 91.2%; growth at 10 µM (CCRF-CEM): 95.4%; growth at 10 µM (HOP-92): 86.9% |
| FC(F)(F)c1cc(Nc2nccc(-c3ccc(-c4ccccc4)nc3)n2)cc(C(F)(F)F)c1 | 87.3 | 95.6 | 97.8 | 101 | 143 | 86.8 | 91.6 | 85.3 | 94.8 | 110 | 77.8 | 81.4 | 83.2 | 80.1 | 109 | 110 | 109 | 109 | 86 | 97.3 | growth at 10 µM [1]: 96.2%; growth at 10 µM (SN12C): 86.1%; growth at 10 µM (CCRF-CEM): 89.7%; growth at 10 µM (HOP-92): 89.7% |
